Measurements published in ChEMBL document CHEMBL3734686, “Synthesis, Photophysical Properties, and Biological Evaluation of trans-Bisthioglycosylated Tetrakis(fluorophenyl)chlorin for Photodynamic Therapy” (J Med Chem, 2015).

What was measured:
[1] = Drug uptake in nucleus of human Hela cells at 0.5 uM preincubated for 24 hrs followed by MitoTracker Green FM addition for 30 mins by CSLM analysis; type: ADME, cell-based; settings: 0.5 h
Summary of the method: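 HeLa cells (1 × 10^4) plated 24 h, incubated 24 h with 0.5 µM final photosensitizer (1% DMSO), washed, stained 30 min with 250 nM MitoTracker Green FM in HBSS at 37°C, fixed in 4% paraformaldehyde. Confocal imaging: red λex 488/λem 650 nm; green λex 488/λem 505–530 nm.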

Kidney [2] = test: Drug uptake in BALB/c mouse kidney implanted with mouse 4T1 cells assessed per gram of tissue at 0.18 mg/kg, ip after 48 hrs by HPLC-based fluorescence analysis; type: ADME, organism-based; settings: in vivo
Summary of the method: (§1)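 Female BALB/c mice bearing 4T1 thigh tumours received an i.p. dose in ethanol/PEG400/H2O (2/3/5) with 0.1% DMSO, or in saline, and were kept dark until killed. Tissues were weighed (100 mg), homogenised in CH3OH/DMSO/H2O (32/8/1) and centrifuged twice at 2300×g at 4°C. Supernatants were analysed by HPLC with fluorescence detection (λex 404/λem 654 nm or λex 400/λem 666 nm). n = 3 per time point.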

Liver = test: Drug uptake in BALB/c mouse liver implanted with mouse 4T1 cells assessed per gram of tissue at 0.18 mg/kg, ip after 6 hrs by HPLC-based fluorescence analysis; type: ADME, organism-based; settings: in vivo; summary of the method: as §1
[3] = Drug uptake in BALB/c mouse large intestine implanted with mouse 4T1 cells assessed per gram of tissue at 0.18 mg/kg, ip after 48 hrs by HPLC-based fluorescence analysis; type: ADME, organism-based; settings: in vivo; summary of the method: as §1
Heart [4] = test: Drug uptake in BALB/c mouse heart implanted with mouse 4T1 cells assessed per gram of tissue at 0.18 mg/kg, ip after 48 hrs by HPLC-based fluorescence analysis; type: ADME, organism-based; settings: in vivo; summary of the method: as §1
Kidney [5] = test: Drug uptake in BALB/c mouse kidney implanted with mouse 4T1 cells assessed per gram of tissue at 0.18 mg/kg, ip after 72 hrs by HPLC-based fluorescence analysis; type: ADME, organism-based; settings: in vivo; summary of the method: as §1
Heart [6] = test: Drug uptake in BALB/c mouse heart implanted with mouse 4T1 cells assessed per gram of tissue at 0.18 mg/kg, ip after 6 hrs by HPLC-based fluorescence analysis; type: ADME, organism-based; settings: in vivo; summary of the method: as §1
Heart [7] = test: Drug uptake in BALB/c mouse heart implanted with mouse 4T1 cells assessed per gram of tissue at 0.18 mg/kg, ip after 72 hrs by HPLC-based fluorescence analysis; type: ADME, organism-based; settings: in vivo; summary of the method: as §1
Lung [8] = test: Drug uptake in BALB/c mouse lung implanted with mouse 4T1 cells assessed per gram of tissue at 0.18 mg/kg, ip after 72 hrs by HPLC-based fluorescence analysis; type: ADME, organism-based; settings: in vivo; summary of the method: as §1
[9] = Drug uptake in BALB/c mouse large intestine implanted with mouse 4T1 cells assessed per gram of tissue at 0.18 mg/kg, ip after 72 hrs by HPLC-based fluorescence analysis; type: ADME, organism-based; settings: in vivo; summary of the method: as §1
[10] = Drug uptake in BALB/c mouse small intestine implanted with mouse 4T1 cells assessed per gram of tissue at 0.18 mg/kg, ip after 72 hrs by HPLC-based fluorescence analysis; type: ADME, organism-based; settings: in vivo
Summary of the method: (§2)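 Female BALB/c mice with 4T1 cells (1 × 10^6 in HBSS) implanted in left rear thigh; single i.p. dose, 7 in ethanol/PEG400/H2O (2/3/5) with 0.1% DMSO, mono-L-aspartyl chlorin e6 in saline; kept dark until sacrifice. Tissues washed, frozen, homogenized in CH3OH/DMSO/H2O (32/8/1), centrifuged 2300×g; supernatant analysed by HPLC with fluorescence detection; three animals per time point.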

Mus musculus = test: Drug uptake in mouse 4T1 cells implanted BALB/c mouse assessed as time for drug accumulation at 0.045 to 0.36 mg/kg, ip administered for 48 hrs followed by irradiation at 40 mW/cm2; settings: in vivo
Urinary bladder = test: Drug uptake in BALB/c mouse bladder implanted with mouse 4T1 cells assessed per gram of tissue at 0.18 mg/kg, ip after 6 hrs by HPLC-based fluorescence analysis; type: ADME, organism-based; settings: in vivo; summary of the method: as §1
Lung [11] = test: Drug uptake in BALB/c mouse lung implanted with mouse 4T1 cells assessed per gram of tissue at 0.18 mg/kg, ip after 48 hrs by HPLC-based fluorescence analysis; type: ADME, organism-based; settings: in vivo; summary of the method: as §1
4T1 = test: Photocytotoxicity against mouse 4T1 cells assessed as cell survival preincubated for 24 hrs followed by irradiation at 16 J/cm2 measured at 24 hrs by WST-8 assay; type: functional, cell-based; settings: 4T1, light or radiation study
Summary of the method: (§3)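 Cells (5 × 10^3/well) in DMEM with 10% FCS, 24 h at 37°C, 5% CO2; photosensitizer 1–50000 nM (1% DMSO final) for 24 h, washed, fresh medium. Irradiated with 100-W halogen lamp through λ>500 nm or λ>600 nm cutoff filter to 16 J·cm−2; WST-8 absorbance at 450 nm 24 h later, survival normalized to no-drug wells.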

HeLa [12] = test: Dark cytotoxicity against human HeLa cells at 0.5 uM assessed as cell survival preincubated for 24 hrs measured by WST-8 assay in absence of photoirradiation; type: cell-based
Summary of the method: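 HeLa cells were seeded at 5 × 10^3 per well in DMEM with 10% FCS and grown for 24 h at 37°C. They were then exposed for 24 h to 0.5 µM photosensitizer (1% DMSO final), washed, and not irradiated. Viability was read 24 h later by WST-8 absorbance at 450 nm and expressed as percent of untreated wells.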

Spleen = test: Drug uptake in BALB/c mouse spleen implanted with mouse 4T1 cells assessed per gram of tissue at 0.18 mg/kg, ip after 48 hrs by HPLC-based fluorescence analysis; type: ADME, organism-based; settings: in vivo; summary of the method: as §2
[13] = Induction of reactive oxygen generation assessed as quantum yield of hydroxyl radical generation in O2 saturated PBS containing 1% DMSO under photoirradiation by spectrometry relative to control hematoporphyrin; type: physicochemical; settings: buffer
Summary of the method: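 Photosensitizer (1.00 µM) with HPF (2.00 µM) in PBS containing 1% DMSO, oxygenated 1 min, irradiated with 100-W halogen lamp through λ>500 nm cutoff filter at 37°C; hematoporphyrin as reference.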

Stomach = test: Drug uptake in BALB/c mouse stomach implanted with mouse 4T1 cells assessed per gram of tissue at 0.18 mg/kg, ip after 72 hrs by HPLC-based fluorescence analysis; type: ADME, organism-based; settings: in vivo; summary of the method: as §2
HeLa [14] = test: Drug uptake in human HeLa cells at 0.1 uM after 24 hrs by spectrophotometrical analysis; type: ADME, cell-based
Summary of the method: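 HeLa cells (2.5 × 10^6/well) in DMEM with 10% FCS, preincubated 24 h at 37°C; photosensitizer added to 0.1 µM final (1% DMSO) for 24 h, two wells each. Cells washed twice with PBS, lysed in DMSO, Soret-band absorbance read against DMSO calibration; mean of three replicate experiments.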

Zone of skin = test: Drug uptake in BALB/c mouse skin implanted with mouse 4T1 cells assessed per gram of tissue at 0.18 mg/kg, ip after 6 hrs by HPLC-based fluorescence analysis; type: ADME, organism-based; settings: in vivo; summary of the method: as §2
Muscle tissue = test: Drug uptake in BALB/c mouse muscle implanted with mouse 4T1 cells assessed per gram of tissue at 0.18 mg/kg, ip after 12 hrs by HPLC-based fluorescence analysis; type: ADME, organism-based; settings: in vivo; summary of the method: as §1
HeLa [15] = test: Photocytotoxicity against human HeLa cells assessed as cell survival preincubated for 24 hrs followed by irradiation at 16 J/cm2 measured at 24 hrs by WST-8 assay; type: functional, cell-based; settings: light or radiation study; summary of the method: as §3

Drug uptake [1]: Not Active | Drug uptake (Kidney [2]): 5 ng | Drug uptake (Liver): 109 ng/g | Drug uptake [3]: 17 ng/g | Drug uptake (Heart [4]): 2.1 ng/g | Drug uptake (Kidney [5]): 13 ng | Drug uptake (Heart [6]): 24 ng/g | Drug uptake (Heart [7]): 3.3 ng | Drug uptake (Lung [8]): 7 ng/g | Drug uptake [9]: 7 ng/g | Drug uptake [10]: 9.8 ng/g | Time (Mus musculus): 48 h | Drug uptake (Urinary bladder): 90 ng/g | Drug uptake (Lung [11]): 11 ng | Drug uptake (Spleen): 14 ng | Ratio [13]: 1.2 | Drug uptake (Stomach): 7 ng | Drug uptake (HeLa [14]): Active | Drug uptake (Zone of skin): 5 ng | Drug uptake (Muscle tissue): 4 ng
SMILES: CN1CC2C3=N/C(=C(/c4c(F)c(F)c(S[C@@H]5O[C@H](CO)[C@@H](O)[C@H](O)[C@H]5O)c(F)c4F)C4=N/C(=C(/c5c(F)c(F)c(F)c(F)c5F)c5ccc([nH]5)/C(c5c(F)c(F)c(S[C@@H]6O[C@H](CO)[C@@H](O)[C@H](O)[C@H]6O)c(F)c5F)=C5/C=CC(=N5)C3c3c(F)c(F)c(F)c(F)c3F)C=C4)C2C1 (stereo partly drawn)
EC50 (4T1): 0.5 nM | Activity (HeLa [12]): Non-toxic | EC50 (HeLa [15]): 0.5 nM
